Bioassay records deposited in PubChem BioAssay by Johns Hopkins Ion Channel Center.
TRPC6 act – mouse TRPC6 channel activators, primary screen, cell-based, HEK293, membrane potential dye. AID 2550, 2010. Short transient receptor potential channel 6 (Mus musculus), Q61143. B-score at 10 µM. HEK293-TRPC6 membrane potential dye fluorescence; hits give high values. 0.13% of 310,000 active;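 active means B-score of the integrated fluorescence ratio above library mean plus 3 SD, and starting fluorescence ratio within library mean plus 5 SD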;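 further: higher score means more depolarization so channel activation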
TRPC6 inhibitor – mouse TRPC6 channel inhibitors, primary screen, cell-based, HEK293, membrane potential dye. B-score at 10 µM. ACh-evoked depolarization; hits give low values. 1.1% of 310,000 active. Short transient receptor potential channel 6 (Mus musculus), Q61143;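 active means B-score under library mean minus 3 SD, initial fluorescence not abnormally high, positive integrated signal ratio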;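 further: B-score derived from integrated fluorescence ratio over the kinetic read; more negative B-score means stronger inhibition of depolarization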
TRPC4 potent – positive allosteric modulators of TRPC4, primary screen, cell-based, mouse TRPC4beta, HEK293 mu-opioid, Fluo-4 calcium. Short transient receptor potential channel 4 (Mus musculus), Q9QUQ5. DAMGO EC20, Fluo-4 Ca2+ flux; hits give high values. B-score at 10 µM. 0.42% of 310,000 active. AID 2227, 2009;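 active means B-score of calcium response area above 5 SD of library B-scores, with initial fluorescence ratio within 5 SD of library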
Target sequence (Q9QUQ5 whole entry, looked up): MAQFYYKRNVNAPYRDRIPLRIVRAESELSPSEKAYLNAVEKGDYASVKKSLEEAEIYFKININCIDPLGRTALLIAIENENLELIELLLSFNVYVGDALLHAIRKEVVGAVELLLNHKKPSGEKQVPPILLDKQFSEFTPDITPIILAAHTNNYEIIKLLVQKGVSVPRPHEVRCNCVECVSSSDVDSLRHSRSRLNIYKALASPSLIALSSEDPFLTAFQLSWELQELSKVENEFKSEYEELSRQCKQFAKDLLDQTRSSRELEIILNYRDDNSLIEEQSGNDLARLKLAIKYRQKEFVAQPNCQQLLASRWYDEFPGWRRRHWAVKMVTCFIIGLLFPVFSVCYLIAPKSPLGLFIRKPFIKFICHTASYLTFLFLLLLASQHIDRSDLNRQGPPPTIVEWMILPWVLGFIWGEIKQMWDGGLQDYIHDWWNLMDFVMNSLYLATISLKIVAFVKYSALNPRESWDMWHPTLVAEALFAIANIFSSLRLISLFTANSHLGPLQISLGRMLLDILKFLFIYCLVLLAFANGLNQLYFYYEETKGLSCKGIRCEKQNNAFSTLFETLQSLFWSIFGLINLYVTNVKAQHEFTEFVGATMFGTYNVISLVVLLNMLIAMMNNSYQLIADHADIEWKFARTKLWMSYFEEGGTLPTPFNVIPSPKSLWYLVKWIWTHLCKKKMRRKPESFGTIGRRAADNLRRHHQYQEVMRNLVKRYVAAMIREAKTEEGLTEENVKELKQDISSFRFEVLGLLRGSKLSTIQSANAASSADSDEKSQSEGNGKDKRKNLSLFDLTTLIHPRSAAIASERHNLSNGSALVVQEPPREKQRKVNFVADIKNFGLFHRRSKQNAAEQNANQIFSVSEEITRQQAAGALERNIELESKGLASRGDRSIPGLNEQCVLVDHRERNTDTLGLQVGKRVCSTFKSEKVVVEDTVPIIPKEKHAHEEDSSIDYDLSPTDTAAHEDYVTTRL
TRPC4 inh – inhibitors of mouse TRPC4 channel, primary screen, Fluo4 calcium, HEK293 TRPC4beta/mu-opioid cells; Short transient receptor potential channel 4 (Mus musculus), Q9QUQ5; 0.39% of 300,000 active; B-score at 10 µM; DAMGO-evoked Fluo4 calcium flux; hits give low values;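 active means B-score over 3 SD under the library average, no early fluorescence shift, positive overall ratio signal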
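Material: HEK293 cells with stable TRPC4beta plus mu-opioid receptor expression; probe or stimulus: DAMGO in two steps, submaximal then maximal; technique: Fluo4 calcium fluorescence by kinetic imaging, 5 s 1 Hz baseline; measure: integrated fluorescence ratio relative to baseline, converted to per-well B score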
TRPC4 act – activators of mouse TRPC4 channel, primary screen, Fluo4 calcium, HEK293 TRPC4beta/mu-opioid cells; B-score at 10 µM; 0.49% of 310,000 active; AID 2237, 2010; Fluo4 calcium fluorescence; hits give high values; Short transient receptor potential channel 4 (Mus musculus), Q9QUQ5;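 active means B-score above 5 SD of library B-scores, and initial fluorescence ratio not above library mean plus 5 SD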;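 further: positive B-score marks a calcium rise read as TRPC4 activation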
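Technique: kinetic Fluo4 calcium fluorescence; Test system: TRPC4beta and mu-opioid receptor HEK293 stable cells; Measure: B-scored integrated calcium fluorescence ratio; Benchmarks: low control buffer alone, high control maximal DAMGO; Schedule: 45 min room-temperature Fluo4 loading, 110 s read.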
TRPC4 spec 2 – second check of whether TRPC6 inhibitors also affect mouse TRPC4 | shares compounds with TRPC6 inhibitor | HEK293 TRPC4/MOR, membrane potential dye fluorescence; channel activated by saturating DAMGO dose | inhibition, % at 10 µM | 42% of 920 active | AID 2776;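 active means compounds whose fluorescence signal differed from control wells by over 3 SD, either direction, in both duplicate plates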
TRPC4 spec – mouse TRPC4 modulation by TRPC6 hits, confirmation, selectivity assay for TRPC6 inhibitor project, cell-based, HEK293 TRPC4/mu-opioid, membrane potential dye. shares compounds with TRPC6 inhibitor. membrane potential fluorescence. activity change, negative = inhibition, % at 10 µM. 61% of 920 active. AID 2777, 2010;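 active means rise or fall in signal beyond 3 SD of buffer-only wells in both replicate plates, either sign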;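 further: integrated kinetic ratio of fluorescence range over baseline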
HEK293 MPD ctr 2-1 – nonspecific membrane potential effects, parental HEK293, confirmation, counter-screen for TRPC6 inhibitor project, cell-based, second counter screen | shares compounds with TRPC6 inhibitor | parental HEK293 membrane potential dye fluorescence; maximal acetylcholine challenge after compound addition | signal change vs control, % at 10 µM | 31% of 920 active | AID 2779, 2010;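 active means membrane potential signal moving either way by over 3 SD of the maximum-effect control, in both duplicate plates, meaning non-specific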
HEK293 MPD ctr-1 – membrane potential modulation in parental HEK293, confirmation, counter-screen for TRPC6 inhibitor project, cell-based. shares compounds with TRPC6 inhibitor. membrane potential signal change, % at 10 µM. parental HEK293 membrane potential dye fluorescence. 60% of 920 active;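 active means membrane potential signal shifting up or down by more than 3 SD of buffer-only wells, on both duplicate plates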
HEK293 MPD ctr-2 – parental HEK293 membrane potential modulation, confirmation, counter-screen for TRPC6 modulator project, cell-based | membrane potential signal change, % at 10 µM | 51% of 2,400 active | shares compounds with TRPC6 inhibitor | membrane potential dye fluorescence | AID 488924, 2010;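 active means membrane potential signal moves up or down beyond 5 SD from buffer-only wells, on both duplicate plates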
HEK293 MPD ctr 2-2 – parental HEK293 nonspecific activity of TRPC6 modulators, second screen; shares compounds with TRPC6 inhibitor; membrane potential dye fluorescence; after compound, maximal acetylcholine stimulation; inhibition, % at 10 µM; 14% of 2,400 active; AID 488926;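 active means membrane potential signal drops by more than 5 SD from the mean control signal, in both duplicate plates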
TRPC4 ctr mod – TRPC4 modulation by TRPC6 hit compounds, confirmation, selectivity assay for TRPC6 modulator project, cell-based, HEK293 TRPC4/mu-opioid, membrane potential dye, mouse. membrane potential fluorescence. 69% of 2,400 active. shares compounds with TRPC6 inhibitor. percent change from control (negative = decrease, positive = increase), % at 10 µM;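 active means membrane potential signal moved up or down beyond 5 SD of buffer control wells, in both duplicate plates, actives on both sides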
TRPC4 ctr inh 2 – mouse TRPC4 off-target activity of TRPC6 modulators, second screen. shares compounds with TRPC6 inhibitor. HEK293 TRPC4/mu-opioid, membrane potential dye fluorescence; stimulated with maximal-effect DAMGO. inhibition, % at 10 µM. 55% of 2,400 active. AID 488928;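 active means drop in membrane potential signal beyond 5 SD of the control wells in both duplicate plates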;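 further: TRPC4 counter screen for TRPC6 hits run under conditions tuned for TRPC6 not TRPC4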
TRPC6 inh conf – mouse TRPC6 channel inhibitors, confirmation, HEK293 cells, membrane potential dye, duplicate. 43% of 3,300 active. AID 488960, 2010. inhibition, % at 10 µM. shares compounds with TRPC6 inhibitor. ACh-evoked depolarization;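 active means fluorescence ratio falls more than 5 SD below the full-stimulation control mean, in both duplicate runs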;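 further: integrated fluorescence ratio of peak minus minimum over baseline after agonist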
TRPC6 act confirm – mouse TRPC6 channel activators, confirmation, HEK293 cells, membrane potential dye, duplicate. shares compounds with TRPC6 inhibitor. HEK293-TRPC6 membrane potential dye fluorescence, FDSS. activation, % at 10 µM. 11% of 2,800 active;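 active means ratio signal rise beyond 5 SD above unstimulated control wells' mean, seen in both duplicate runs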
A number is an active result. A selection: hits, their analogues and other compounds. The true share with any hit is near 2.3%.

How did CCc1c(C(=O)NNC(=S)NCCc2ccccc2)csc1C do in these assays?
TRPC6 act: inactive; TRPC6 inhibitor: inactive; TRPC4 potent: inactive; TRPC4 inh: inactive; TRPC4 act: inactive

How did CCCN(CC1CC1)C(=O)CCc1nnc(CCc2c[nH]c3ccccc23)o1 do in these assays?
TRPC6 act: inactive; TRPC6 inhibitor: -6.8; TRPC4 potent: inactive; TRPC4 inh: inactive; TRPC4 act: inactive; TRPC4 spec 2: inactive; TRPC4 spec: 2.7%; HEK293 MPD ctr 2-1: inactive; HEK293 MPD ctr-1: 0.9%; TRPC6 inh conf: inactive; TRPC6 act confirm: inactive

What do the screens show for `Cc1ccc(C(=O)NNC(=O)c2cccc(C)c2)cc1`?
TRPC6 act: inactive; TRPC6 inhibitor: inactive; TRPC4 potent: inactive; TRPC4 inh: inactive; TRPC4 act: inactive

What do the screens show for `CC(C)(C)c1ccc(S(=O)(=O)/N=C2\C=C(NS(=O)(=O)c3ccccc3)C(=O)c3ccccc32)cc1`?
TRPC6 act: inactive; TRPC6 inhibitor: -6.1; TRPC4 potent: inactive; TRPC4 inh: inactive; TRPC4 act: inactive; HEK293 MPD ctr-2: -153%; HEK293 MPD ctr 2-2: 77%; TRPC4 ctr mod: -30%; TRPC4 ctr inh 2: 90%; TRPC6 inh conf: 81%; TRPC6 act confirm: inactive

Results for CCOC(=O)C1CCCN(C(=O)c2cc3c(C)nc4ccccc4c3o2)C1 (stereo not given) ?
TRPC6 act: inactive; TRPC6 inhibitor: -6.9; TRPC4 potent: inactive; TRPC4 inh: inactive; TRPC4 act: inactive; TRPC4 spec 2: inactive; TRPC4 spec: 4.0%; HEK293 MPD ctr 2-1: inactive; HEK293 MPD ctr-1: 3.1%; TRPC6 inh conf: 61%; TRPC6 act confirm: inactive

How did O=C(O)c1cc(NN=C2c3ccccc3-c3ccccc32)ccc1Cl do in these assays?
TRPC6 act: inactive; TRPC6 inhibitor: -5.4; TRPC4 potent: inactive; TRPC4 inh: -8; TRPC4 act: inactive; HEK293 MPD ctr-2: inactive; HEK293 MPD ctr 2-2: inactive; TRPC4 ctr mod: -12%; TRPC4 ctr inh 2: 59%; TRPC6 inh conf: 61%

Results for CCCCc1ccc(NC(=O)c2cnccn2)cc1 ?
TRPC6 act: inactive; TRPC6 inhibitor: inactive; TRPC4 potent: inactive; TRPC4 inh: inactive; TRPC4 act: inactive

What do the screens show for `Nc1cccc(C(=O)NCCNC(=O)c2cccc(N)c2)c1`?
TRPC6 act: inactive; TRPC6 inhibitor: -7.1; TRPC4 potent: inactive; TRPC4 inh: inactive; TRPC4 act: inactive; TRPC4 spec 2: inactive; TRPC4 spec: inactive; HEK293 MPD ctr 2-1: inactive; HEK293 MPD ctr-1: inactive; TRPC6 inh conf: inactive; TRPC6 act confirm: inactive

How did Cc1ccc2nc(N=C(N)N)nc(C)c2c1 do in these assays?
TRPC6 act: inactive; TRPC6 inhibitor: -9.43; TRPC4 potent: inactive; TRPC4 inh: inactive; TRPC4 act: inactive; HEK293 MPD ctr-2: -196.5%; HEK293 MPD ctr 2-2: inactive; TRPC4 ctr mod: -35.5%; TRPC4 ctr inh 2: 64.0%; TRPC6 inh conf: 37.0%; TRPC6 act confirm: inactive

How did CCOC(=O)/C(=N\Nc1ccc(C(C)=O)cc1)c1csc(Nc2ccccc2)n1 do in these assays?
TRPC6 act: inactive; TRPC6 inhibitor: inactive; TRPC4 potent: inactive; TRPC4 inh: inactive; TRPC4 act: inactive

Results for CC12CCC(=O)N1C(C(=O)N1CCN(S(=O)(=O)c3ccc(Br)cc3Cl)CC1)CS2 (stereo not given) ?
TRPC6 act: inactive; TRPC6 inhibitor: inactive; TRPC4 potent: inactive; TRPC4 inh: inactive; TRPC4 act: inactive

What do the screens show for `Cc1oc(-c2ccccc2F)nc1CN1CCC(C(=O)NC2CCCc3ccccc32)CC1` (stereo not given)?
TRPC6 act: inactive; TRPC6 inhibitor: -8.8; TRPC4 potent: inactive; TRPC4 inh: inactive; TRPC4 act: inactive; TRPC4 spec 2: 34%; TRPC4 spec: 29%; HEK293 MPD ctr 2-1: 293%; HEK293 MPD ctr-1: 9.1%; TRPC6 inh conf: inactive; TRPC6 act confirm: inactive

How did Cc1cc(OCC(=O)NCCCn2ccnc2)c2c(C)c(C)c(=O)oc2c1 do in these assays?
TRPC6 act: inactive; TRPC6 inhibitor: -6.1; TRPC4 potent: inactive; TRPC4 inh: inactive; TRPC4 act: inactive; HEK293 MPD ctr-2: -276%; HEK293 MPD ctr 2-2: inactive; TRPC4 ctr mod: -48%; TRPC4 ctr inh 2: 36%; TRPC6 inh conf: inactive; TRPC6 act confirm: inactive

What do the screens show for `c1ccc2c(N3CCCC3)nc(-c3ccncc3)nc2c1`?
TRPC6 act: inactive; TRPC6 inhibitor: -7.25; TRPC4 potent: inactive; TRPC4 inh: inactive; TRPC4 act: inactive; HEK293 MPD ctr-2: -248.0%; HEK293 MPD ctr 2-2: inactive; TRPC4 ctr mod: -42.0%; TRPC4 ctr inh 2: 35.0%; TRPC6 inh conf: 39.0%; TRPC6 act confirm: inactive
